Laboratory results taken from article PMC5424638 (Biomolecules & Therapeutics, 2016).

How the values were obtained:
Cytotoxicity assay = assay type: cell-based, rat; conditions: Sprague-Dawley, rat, primary neonatal rat cardiomyocytes
Outline: (§1)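 Ventricles from 1–3-day-old Sprague-Dawley rats were digested with 0.05% collagenase II/0.05% trypsin at 37°C, pre-plated 1.5 h to remove nonmyocytes, and cultured 3 days in DMEM/10% FBS. Cells were exposed to test compound at 0.01–1000 µM for 72 h (final DMSO ≤0.05%). MTT was added for 4 h at 37°C and absorbance read at 570 nm. TC50 (50% viability loss vs untreated) came from at least three dose-response curves.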

[1] = system: neonatal rat cardiomyocytes; assay: Cytotoxicity assay; assay type: cell-based; conditions: for 50% toxic concentration (CC50) fold higher than in the cinnamaldehyde group: cardiomyocytes
Outline: as §1

CVB3 (Nancy strain) = assay: Anti-viral activity assay in CVB3-infected cardiomyocytes; assay type: cell-based, coxsackievirus B3; conditions: for IC50: Enterovirus B, CVB3, Cardiomyocyte, 72 h; for TI (TC50/IC50): cardiomyocytes
Outline: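 Neonatal rat cardiomyocytes grown to confluence (about 1x10^4 cells/well) were infected with CVB3 (Nancy strain, 100 TCID50) for 2 h in six replicates. Cells were washed three times with PBS, then exposed to serial dilutions of test compound for 72 h. XTT plus phenazine methosulfate was added for 2 h, and OD was read at 450 nm (reference 690 nm). Inhibition was (ODtv−ODcv)/(ODcd−ODcv)x100, giving IC50 and TI (TC50/IC50).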

CVB3-induced myocarditis = assay: CVB3-induced viral myocarditis mouse model, cardiac pathological score; assay type: in vivo, BALB/c mice; conditions: for Pathological score (grade): day 7, n=10; for Myocardial damage compared with the infected control (model) group: 20, 40 and 60 mg/kg, day 7
Outline: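 Four-week-old male BALB/c mice (n=10/group, pathogen-free) received CVB3 i.p. at 100xTCID50 in 0.1 ml RPMI 1640. From day 2, interferon alpha was given i.p. once daily, and test compound at 20, 40 or 60 mg/kg was given by oral gavage in 0.5% CMC-saline. On day 7, ventricles were formalin-fixed, paraffin-embedded, cut at 4 µm and H&E stained. Inflamed fraction of the section (eyepiece grid, x200) was graded 0–4 (<25%, 25–50%, 50–75%, >75%).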

CVB3 = assay: Virus titration from heart homogenate of CVB3-infected mice; assay type: in vivo, BALB/c mice; conditions: day 7, n=10
TNF-α mRNA = TNF-α mRNA expression in CVB3-infected cardiomyocytes; assay type: cell-based, rat; conditions: 10 μM, 12 h
Outline: (§2)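 Neonatal rat cardiomyocytes were infected with CVB3 and then incubated with 10 µM test compound. Cytokine mRNA expression in the cells was measured by real-time PCR after 12 h. Data are given as mean ± SD.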

IL-1β mRNA = IL-1β mRNA expression in CVB3-infected cardiomyocytes; assay type: cell-based, rat; conditions: 10 μM, 12 h
Outline: as §2

IL-6 mRNA = IL-6 mRNA expression in CVB3-infected cardiomyocytes; assay type: cell-based, rat; conditions: 10 μM, 12 h
Outline: as §2

TNF-α [2] = assay: TNF-α protein expression in CVB3-infected cardiomyocytes; assay type: cell-based, rat; conditions: 10 μM, 24 h
Outline: (§3)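 CVB3-infected neonatal rat cardiomyocytes were treated with 10 µM test compound for 24 h. Whole-cell lysates (equal protein) were run on 15% SDS-PAGE and transferred to nitrocellulose. Membranes were blocked in 5% skimmed milk for 2 h at room temperature, probed with cytokine and GAPDH antibodies overnight at 4°C, then with HRP secondary for 1 h, and detected by chemiluminescence. Bands were expressed as ratio to GAPDH (n=3, mean ± SD).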

IL-1β [3] = assay: IL-1β protein expression in CVB3-infected cardiomyocytes; assay type: cell-based, rat; conditions: 10 μM, 24 h
Outline: as §3

IL-6 [4] = assay: IL-6 protein expression in CVB3-infected cardiomyocytes; assay type: cell-based, rat; conditions: 10 μM, 24 h
Outline: as §3

[5] = 24 h stability in blood at room temperature; assay type: in vitro ADME, rat; conditions: unpublished data
[6] = Pharmacokinetics in rats after single oral administration; assay type: in vivo, rat; conditions: single oral dose 20 mg/kg, preliminary, unpublished data
[7] = ref Yuan et al., 1992; cited from earlier work
TNF-α [8] = assay: TNF-α level in culture supernatant of CVB3-infected cardiomyocytes; assay type: cell-based, rat; conditions: 10 μM, 72 h; viral control 80.12 ± 8.40
IL-1β [9] = assay: IL-1β level in culture supernatant of CVB3-infected cardiomyocytes; assay type: cell-based, rat; conditions: 10 μM, 72 h; viral control 163.64 ± 19.75
IL-6 [10] = assay: IL-6 level in culture supernatant of CVB3-infected cardiomyocytes; assay type: cell-based, rat; conditions: 10 μM, 72 h; viral control 337.46 ± 29.22

SMILES: Cc1ccc(/C=C(\Br)C=O)cc1 [Compound 4, (Z)-2-bromo-3-p-tolylacrylaldehyde]
- CC50 at 72 h (Cytotoxicity assay): 38.6 ± 4.89 µM
- 50% toxic concentration (CC50) fold higher than in the cinnamaldehyde group [1]: 39 fold
- IC50 (CVB3 (Nancy strain)): 11.4 ± 2.22 µM
- TI (TC50/IC50) (CVB3 (Nancy strain)): 3.39
- Pathological score (grade) (CVB3-induced myocarditis; 20 mg/kg/day, oral gavage): 2.80 ± 0.70 grade
- Pathological score (grade) (CVB3-induced myocarditis; 40 mg/kg/day): 2.10 ± 0.60 grade
- Pathological score (grade) (CVB3-induced myocarditis; 60 mg/kg/day, oral gavage): 1.90 ± 0.60 grade
- Myocardial damage compared with the infected control (model) group (CVB3-induced myocarditis): significantly reduced
- Viral titers (CVB3; 20 mg/kg/day, oral gavage): 3.10 ± 0.74 Log TCID50/mg
- Viral titers (CVB3; 40 mg/kg/day): 2.90 ± 0.57 Log TCID50/mg
- TNF-α mRNA expression (TNF-α mRNA): inhibited
- IL-1β mRNA expression (IL-1β mRNA): inhibited
- IL-6 mRNA expression (IL-6 mRNA): inhibited
- CVB3-mediated TNF-α expression (Western blot) (TNF-α [2]): markedly diminished
- CVB3-mediated IL-1β expression (Western blot) (IL-1β [3]): markedly diminished
- CVB3-mediated IL-6 expression (Western blot) (IL-6 [4]): markedly diminished
- Stability in blood [5]: stable for 24 h
- Time at which peak concentration was achieved after oral administration [6]: ~3.3 h

SMILES: O=CC=Cc1ccccc1 [Cinnamaldehyde, 3-phenyl-2-propenal, reference compound]
- CC50 at 72 h (Cytotoxicity assay): 0.98 ± 0.12 µM
- IC50 (CVB3 (Nancy strain)): 24.2 ± 4.77 µM
- TI (TC50/IC50) (CVB3 (Nancy strain)): 0.04
- Pathological score (grade) (CVB3-induced myocarditis; 40 mg/kg/day): 2.40 ± 0.50 grade
- Viral titers (CVB3; 40 mg/kg/day): 2.80 ± 0.63 Log TCID50/mg
- Half-life in rat blood [7]: 4 min

SMILES: COc1ccc(/C=C/C=O)cc1 [Compound 3, (E)-3-(4-methoxyphenyl)acrylaldehyde]
- CC50 at 72 h (Cytotoxicity assay): 7.88 ± 0.82 µM

SMILES: O=C/C(Br)=C/c1ccc(Cl)cc1 [Compound 5, (Z)-2-bromo-3-(4-chlorophenyl) acrylaldehyde]
- CC50 at 72 h (Cytotoxicity assay): 85.7 ± 7.63 µM
- 50% toxic concentration (CC50) fold higher than in the cinnamaldehyde group [1]: 87 fold
- IC50 (CVB3 (Nancy strain)): 2.12 ± 0.37 µM
- TI (TC50/IC50) (CVB3 (Nancy strain)): 40.42
- Pathological score (grade) (CVB3-induced myocarditis; 20 mg/kg/day, oral gavage): 1.95 ± 0.40 grade
- Pathological score (grade) (CVB3-induced myocarditis; 40 mg/kg/day): 1.75 ± 0.60 grade
- Pathological score (grade) (CVB3-induced myocarditis; 60 mg/kg/day, oral gavage): 1.30 ± 0.50 grade
- Myocardial damage compared with the infected control (model) group (CVB3-induced myocarditis): significantly reduced
- Viral titers (CVB3; 20 mg/kg/day, oral gavage): 2.80 ± 0.42 Log TCID50/mg
- TNF-α level in culture supernatant (TNF-α [8]): 43.60 ± 4.77 pg/mL
- IL-1β level in culture supernatant (IL-1β [9]): 112.72 ± 13.60 pg/mL
- IL-6 level in culture supernatant (IL-6 [10]): 232.80 ± 19.62 pg/mL
- TNF-α mRNA expression (TNF-α mRNA): inhibited
- IL-1β mRNA expression (IL-1β mRNA): inhibited
- IL-6 mRNA expression (IL-6 mRNA): inhibited
- CVB3-mediated TNF-α expression (Western blot) (TNF-α [2]): markedly diminished
- CVB3-mediated IL-1β expression (Western blot) (IL-1β [3]): markedly diminished
- CVB3-mediated IL-6 expression (Western blot) (IL-6 [4]): markedly diminished
- Stability in blood [5]: stable for 24 h
- Time at which peak concentration was achieved after oral administration [6]: ~2.1 h

SMILES: Cc1ccc(/C=C/C=O)cc1 [Compound 1, (E)-3-p-tolylacrylaldehyde]
- CC50 at 72 h (Cytotoxicity assay): 3.96 ± 0.29 µM

SMILES: O=C/C=C/c1ccc(Cl)cc1 [Compound 2, (E)-3-(4-chlorophenyl) acrylaldehyde]
- CC50 at 72 h (Cytotoxicity assay): 6970 µM
- 50% toxic concentration (CC50) fold higher than in the cinnamaldehyde group [1]: 7114 fold
- CC50 ([1]; neonatal rat cardiomyocytes, 0.01–1000 μM, 72 h, MTT, called TC50 in methods): no obvious cytotoxicity
- IC50 (CVB3 (Nancy strain)): 2110 µM
- TI (TC50/IC50) (CVB3 (Nancy strain)): 3.31
- Pathological score (grade) (CVB3-induced myocarditis; 20 mg/kg/day, oral gavage): 2.85 ± 0.70 grade
- Pathological score (grade) (CVB3-induced myocarditis; 40 mg/kg/day): 2.85 ± 0.70 grade
- Pathological score (grade) (CVB3-induced myocarditis; 60 mg/kg/day, oral gavage): 2.75 ± 0.60 grade
- Myocardial damage compared with the infected control (model) group (CVB3-induced myocarditis): no significant difference
- Viral titers (CVB3; 20 mg/kg/day, oral gavage): 3.30 ± 0.48 Log TCID50/mg
- Viral titers (CVB3; 40 mg/kg/day): 3.20 ± 0.63 Log TCID50/mg
- Viral titers (CVB3; 60 mg/kg/day, oral gavage): 3.10 ± 0.57 Log TCID50/mg
- Stability in blood [5]: stable for 24 h
- Time at which peak concentration was achieved after oral administration [6]: about 1.2 h
